Values after ≈ are worked out from the molar mass of the structure shown.
Test: Solubility of compound in pH 6.8 Cl-free PBS buffer by shake-flask assay
Format: physicochemical
In short: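 Shake-flask solubility measured in chloride-free PBS at pH 6.8.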

`Cc1ccc(NC(=O)c2ccnc(C(F)(F)F)c2)cc1-c1cc(OCCO)nc(N2CCOCC2)c1` [NAPORAFENIB] showed a solubility thermodynamic of 20 µM (≈ 10 µg/mL).

Source: ChEMBL document CHEMBL4342410, “Design and Discovery of N-(3-(2-(2-Hydroxyethoxy)-6-morpholinopyridin-4-yl)-4-methylphenyl)-2-(trifluoromethyl)isonicotinamide, a Selective, Efficacious, and Well-Tolerated RAF Inhibitor Targeting RAS Mutant Cancers: The Path to the Clinic” (J Med Chem, 2020)
